Laboratory results taken from PMC3013634 (FEMS microbiology letters, 2009).

Biological target: T1, sPBP 6 (Escherichia coli, UniProt P08506)
T1 sequence (P08506 28-388 limits assumed): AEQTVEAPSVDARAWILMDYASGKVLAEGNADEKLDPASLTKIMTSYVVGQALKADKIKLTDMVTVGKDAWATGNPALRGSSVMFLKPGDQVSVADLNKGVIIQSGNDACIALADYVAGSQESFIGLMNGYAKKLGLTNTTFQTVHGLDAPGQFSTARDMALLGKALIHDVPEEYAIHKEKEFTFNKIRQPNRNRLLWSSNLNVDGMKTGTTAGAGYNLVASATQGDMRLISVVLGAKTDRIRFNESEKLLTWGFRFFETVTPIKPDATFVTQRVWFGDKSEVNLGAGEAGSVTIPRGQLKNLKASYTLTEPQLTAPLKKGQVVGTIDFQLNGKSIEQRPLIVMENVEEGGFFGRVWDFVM
Assay: acylation rate, fluorescent labelling, SDS-PAGE densitometry
Format: binding
Details: covalent; labelled compound; active-site serine acylation; 25-100 μM, 30-120 s
In short: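 Enzyme (250 μg) was incubated with BOCILLIN FL at 25, 50 or 100 μM for 30–120 s, then run on 12% SDS-PAGE and fluorescence-scanned (488/526 nm). Pseudo-first-order ka came from bound density relative to saturation, and k2/K from the slope of ka versus concentration.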

## Cc1cc(C)n2c1C=C1C=CC(CCC(=O)Nc3ccc(OCC(=O)N[C@@H]4C(=O)N5[C@@H]4SC(C)(C)[C@@H]5C(=O)[O-])cc3)=[N+]1[B-]2(F)F.[Na+] [BOCILLIN FL]
  k2/K / M^-1 s^-1: 1900 ± 65.5 M⁻¹ s⁻¹
